The source made the active and inactive calls.
Key:
Jurkat [1] = test: Induction of apoptosis in human Jurkat cells assessed as caspase-3 activation at 500 nM after 6 to 24 hrs by plate reader analysis; assay type: functional, cell-based
Method in brief: (§1)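 Jurkat cells were treated with 500 nM compound for 6 h and 24 h, then lysed. Lysates were incubated with pNA-conjugated substrates: Ac-DEVD (caspase-3), Ac-IETD (caspase-8) and LEHD (caspase-9). pNA release was read at 405 nm and normalized to Bradford protein. Results are expressed as fold increase over untreated control.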

[2] = Cytotoxicity against human HCT15 cells assessed as growth inhibition after 72 hrs by MTT assay; assay type: functional; settings: HCT-15, 72 h
[3] = target: T1, DNA topoisomerase 1 (Homo sapiens) (UniProt P11387); test: Inhibition of human DNA topoisomerase 1-mediated DNA single strand cleavage at 5 to 100 uM after 30 mins by agarose gel electrophoresis relative to untreated control
T1 sequence (whole entry): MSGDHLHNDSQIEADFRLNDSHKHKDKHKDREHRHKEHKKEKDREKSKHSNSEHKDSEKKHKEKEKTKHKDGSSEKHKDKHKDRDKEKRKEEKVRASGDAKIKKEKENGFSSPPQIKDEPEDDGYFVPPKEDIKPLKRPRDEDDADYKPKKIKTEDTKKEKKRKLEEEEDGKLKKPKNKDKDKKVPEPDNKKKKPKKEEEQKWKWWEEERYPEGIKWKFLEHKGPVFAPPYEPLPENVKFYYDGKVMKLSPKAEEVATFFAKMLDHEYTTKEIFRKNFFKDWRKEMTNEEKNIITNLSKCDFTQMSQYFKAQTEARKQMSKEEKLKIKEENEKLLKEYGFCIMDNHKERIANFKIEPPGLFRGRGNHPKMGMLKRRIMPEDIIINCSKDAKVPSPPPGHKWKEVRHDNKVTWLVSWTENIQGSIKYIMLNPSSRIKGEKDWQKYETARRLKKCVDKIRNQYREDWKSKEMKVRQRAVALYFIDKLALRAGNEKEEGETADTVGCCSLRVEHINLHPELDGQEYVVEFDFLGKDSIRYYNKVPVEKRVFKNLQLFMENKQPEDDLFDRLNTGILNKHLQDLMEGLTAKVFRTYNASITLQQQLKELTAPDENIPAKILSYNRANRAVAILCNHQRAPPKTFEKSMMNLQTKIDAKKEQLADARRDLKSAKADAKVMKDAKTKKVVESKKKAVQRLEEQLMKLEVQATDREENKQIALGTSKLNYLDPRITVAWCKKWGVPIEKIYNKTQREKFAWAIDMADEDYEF
Method in brief: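 Reactions were set up as for relaxation: human topoisomerase I, 0.250 µg pBR322, compound 5-100 µM, 37 °C for 30 min, stopped with SDS/proteinase K. Samples were run on 0.8% agarose containing 0.5 µg/mL ethidium bromide, then destained in water, so that cleaved/nicked DNA could be detected under UV.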

[4] = Binding affinity to DNA (unknown origin) at compound to DNA ratio 0.01 to 0.04 by linear dichroism method
Method in brief: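 Linear dichroism spectra were recorded at different compound/DNA ratios in 10 mM phosphate buffer, pH 7.2.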

[5] = Cytotoxicity against human PC3 cells assessed as growth inhibition after 72 hrs by MTT assay; assay type: functional; settings: PC-3, 72 h
Method in brief: (§2)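 NCI 60-cell-line panel screen. Compounds were tested at 5 concentrations in 10-fold dilution (10^-4 to 10^-8 M) across the full panel. GI50 was taken as the molar concentration giving 50% inhibition of net cell growth.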

[6] = Cytotoxicity against human OVCAR8 cells assessed as growth inhibition after 72 hrs by MTT assay; assay type: functional; settings: OVCAR-8, 72 h; method in brief: as §2
T47D = test: Cytotoxicity against human T47D cells assessed as growth inhibition after 72 hrs by MTT assay; assay type: functional; method in brief: as §2
HL-60(TB) = test: Cytotoxicity against human HL-60(TB) cells assessed as growth inhibition after 72 hrs by […] assay; assay type: functional; settings: HL-60, 72 h
Method in brief: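 HL-60(TB) was tested within the NCI 60 human cancer cell line panel. Compounds that met the NCI single-dose activity criteria were retested on the full panel at 5 concentrations in 10-fold dilutions (10-4–10-8 M). GI50 is the molar concentration giving 50% inhibition of net cell growth; TGI was also reported.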

SK-OV-3 = test: Cytotoxicity against human SKOV3 cells assessed as growth inhibition after 72 hrs by MTT assay; assay type: functional; settings: SK-OV-3, 72 h; method in brief: as §2
A549 = test: Cytotoxicity against human A549 cells assessed as growth inhibition after 72 hrs by MTT assay; assay type: functional; settings: A549, 72 h
CCRF-CEM = test: Cytotoxicity against human vinblastin-resistant CEM cells assessed as growth inhibition after 72 hrs by MTT assay; assay type: functional
Method in brief: (§3)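 CEMVbl-100 (vinblastine-selected CEM) was grown in RPMI-1640 with 0.1 µg/mL vinblastine. LoVoDoxo was grown in HAM's F12 with 0.1 µg/mL doxorubicin; parental CEM and LoVo were grown without drug. Media had 10% FBS. 5x10^3 cells were seeded, preincubated 24 h at 37 °C, then exposed 72 h to compound (DMSO <1%). Read-out was MTT; GI50 came from dose-response curves of ≥3 experiments. RI = GI50 resistant / GI50 parental.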

Jurkat [7] = test: Induction of apoptosis in human Jurkat cells assessed as caspase-8 activation at 500 nM after 6 hrs by plate reader analysis; assay type: functional, cell-based; method in brief: as §1
SK-MEL-5 = test: Cytotoxicity against human SK-MEL-5 cells assessed as growth inhibition after 72 hrs by MTT assay; assay type: functional; settings: SK-MEL-5, 72 h; method in brief: as §2
LoVo [8] = test: Resistance index, ratio of GI50 for human LoVo/DX cells to GI50 for human LoVo cells; assay type: functional; method in brief: as §3
SF-539 = test: Cytotoxicity against human SF539 cells assessed as growth inhibition after 72 hrs by MTT assay; assay type: functional; settings: SF-539, 72 h; method in brief: as §2
LoVo [9] = test: Cytotoxicity against human LoVo cells assessed as growth inhibition after 72 hrs by MTT assay; assay type: functional
Method in brief: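 Cells were grown in medium with 10% heat-inactivated FBS plus penicillin/streptomycin: RPMI-1640 for Jurkat and CEM, DMEM for A-431, HAM's F12 for LoVo. The doxorubicin-resistant LoVo subclone was kept with 0.1 µg/mL doxorubicin. Cells were seeded at 5x10^3 per well and pre-incubated 24 h at 37 °C.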

[10] = Cytotoxicity against human OVCAR3 cells assessed as growth inhibition after 72 hrs by MTT assay; assay type: functional; settings: OVCAR-3, 72 h; method in brief: as §2
[11] = Cytotoxicity against human UO31 cells assessed as growth inhibition after 72 hrs by MTT assay; assay type: functional; settings: UO-31, 72 h; method in brief: as §2
NCI-H460 = test: Cytotoxicity against human NCI-H460 cells assessed as growth inhibition after 72 hrs by MTT assay; assay type: functional; settings: NCI-H460, 72 h
IGROV-1 = test: Cytotoxicity against human IGROV1 cells assessed as growth inhibition after 72 hrs by MTT assay; assay type: functional; settings: IGROV-1, 72 h
[12] = Cytotoxicity against human UACC257 cells assessed as growth inhibition after 72 hrs by MTT assay; assay type: functional; settings: UACC-257, 72 h; method in brief: as §2
Jurkat [13] = test: Cell cycle arrest in human Jurkat cells assessed as accumulation at G1 phase at 0.25 uM after 24 hrs by propidium iodide staining-based flow cytometry (reference value: 62.6%); assay type: functional

Row | Structure (SMILES) | Activity (Jurkat [1]) | GI50 [2] | Activity [3] | Activity [4] | GI50 [5] | GI50 [6] | GI50 (T47D) | GI50 (HL-60(TB)) | GI50 (SK-OV-3) | GI50 (A549) | GI50 (CCRF-CEM) | Activity (Jurkat [7]) | GI50 (SK-MEL-5) | Ratio (LoVo [8]) | GI50 (SF-539) | GI50 [10] | GI50 [11] | GI50 (NCI-H460) | GI50 (IGROV-1) | GI50 [12] | also measured
1 | COc1cc2nnn3c4ncccc4c(N=O)c3c2cc1OC | Active | 1620 nM | Active | inactive | 2360 nM | 820 nM | 210 nM | 40 nM | 4020 nM | 13300 nM | 510 nM | Active | 12600 nM | 1.11 | 1820 nM | 460 nM | 400 nM | 2610 nM | 1940 nM | 4540 nM | GI50 (LoVo [9]): 3890 nM; Activity (Jurkat [13]): 37.3%
2 | COc1ccc2c(c1)nnn1c3ncccc3c(N=O)c21 | Active | 3130 nM | Active | inactive | – | 3900 nM | 160 nM | 43 nM | 1680 nM | 10800 nM | 440 nM | Active | 5010 nM | 0.51 | 470 nM | 1110 nM | 76 nM | 1670 nM | 110 nM | 8210 nM | GI50 (LoVo [9]): 1280 nM; Activity (Jurkat [13]): 35.5%
3 | COc1cc2nnc3c4cccnc4[nH]c3c2cc1OC | – | 1430 nM | – | – | 1490 nM | 1250 nM | 400 nM | 190 nM | 2290 nM | 7900 nM | – | – | 7330 nM | – | 1730 nM | 1150 nM | 490 nM | 2460 nM | 1730 nM | 3320 nM | –
4 | O=Nc1c2cccnc2n2nnc3ccc(Cl)cc3c12 | – | 960 nM | – | – | 740 nM | 1800 nM | 260 nM | 300 nM | 2980 nM | 2200 nM | – | – | 3820 nM | – | 1890 nM | 250 nM | 650 nM | 1330 nM | 1350 nM | 3070 nM | –
5 | COc1ccc2c(c1)nnc1c3cccnc3[nH]c21 | Active | 2260 nM | Active | Active | – | 620 nM | 490 nM | 160 nM | 2690 nM | 7900 nM | 1020 nM | Active | 5850 nM | 0.33 | 640 nM | 960 nM | 120 nM | 1930 nM | 310 nM | 7490 nM | GI50 (LoVo [9]): 3640 nM; Activity (Jurkat [13]): 30.2%

Reference: ChEMBL document CHEMBL3351507, “11H-Pyrido[3',2':4,5]pyrrolo[3,2-c]cinnoline and pyrido[3',2':4,5]pyrrolo[1,2-c][1,2,3]benzotriazine: two new ring systems with antitumor activity” (2014)
